Assay: Toxicity liver stage against HepG2, at 10uM
Assay type: cell-based
Design: test concentration 10 uM, cell line HepG2-A16-CD81EGFP
Conditions: human, HepG2-A16-CD81EGFP cells; read-out: INHIBITION
In short: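 Uninfected HepG2-A16-CD81EGFP cells, 3 × 10^3 per well, 1536-well, plated on prespotted compound at 10 μM final, parasite-free screening media added to match infected plates; puromycin 10 μM positive, DMSO 0.5% negative; run in parallel with 48 h PbLuc assay at 37 °C, 5% CO2; viability by CellTiter-Glo luminescence, normalized to controls.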

Compound | cytotoxicity at 10 µM [%]
O=C(c1cnccn1)N1C[C@@H]2OCC(=O)N(CC3CCCCC3)[C@@H]2C1 | -4.97
COc1cc2c(cc1OC)C(=O)C(Sc1nnnn1C)C2 (stereo not given) | -13.7
COCCSc1ccc(-n2ccnc2)nn1 | 6.11
COCCNC(=O)NCc1cc(-c2ccncc2)n(C2CCCC2)n1 | -8.71
O=C(Cc1ccc(F)cc1)NCCc1ccoc1 | -10.5
COC(=O)c1ccc(S(=O)(=O)N2CCC(Oc3cccnn3)CC2)cc1 | -4.83
O=C(NCc1cccs1)NCC1(O)CCc2ccccc2C1 (stereo not given) | -13.8
CC(C)n1nc(CNc2ncccn2)c2c1CN(S(C)(=O)=O)CC2 | -138
CCS(=O)(=O)N1Cc2c(Cn3ccnc3)nn(C)c2C1 | -2.85
CC(C)N1c2sc(-c3ccsc3)nc2CC1C(=O)NC1CC1 (stereo not given) | 8.67
CS(=O)(=O)N1CCOCC12CCN(c1nncs1)CC2 | 6.74
CN(C)c1ncnc2c1CCN(c1cc(C(F)(F)F)ncn1)CC2 | 9.55
Cc1noc(C2CCCCN2C(=O)NCc2ccco2)n1 (stereo not given) | 0.986
Cc1ccnc(OCC(=O)N2CCC(C(N)=O)CC2)n1 | -17.7
CC1CCN(C(=O)c2cc(NC(=O)c3ccccc3)n(C)n2)CC1 | 5.17
Cn1nc(C(=O)N2CCCCCC2)cc1NC(=O)c1ccccc1 | -0.942
Cc1ncc2c(n1)CCCC2NC(=O)c1cnn(Cc2ccccc2)c1 (stereo not given) | -4.49
Cc1nc2cc(-c3nccn3C)nn2c(N2CCCC2)c1C | 4.53
Cc1cc(C)nc(C2CCN(C(=O)CO)CC2)n1 | 2.53
CC(=O)N1CCC(Cc2cnc(Nc3cc(C)on3)cn2)CC1 | 3.48
O=C(C1CC1)N1CCC(O)(CN2CCN(c3ccccc3)CC2)C1 (stereo not given) | -3.3
CN(C)CCN(C)C(=O)Cn1cccc2cc(-c3ccc(F)cc3)nc1-2 | -24.4

Compound | cytotoxicity at 10 µM [%]
COc1ccc(F)cc1-c1ccccc1CC1(C(=O)O)CCOCC1 | 5.57
Cc1nc(C)n(CC2CCCN(c3ccnc(-c4ccccc4)n3)C2)n1 (stereo not given) | 39.4
CC(C)(C)n1cc(C#N)cc1NC(=O)CCNC(=O)c1ccco1 | 1.95
CCCn1cnc(S(=O)(=O)Nc2cccnc2-n2cccn2)c1 | 15.4
Cc1cnn(CC2CN(CC(=O)Nc3c(C)nn(C)c3C)CCO2)c1 (stereo not given) | 1.08
CCOC(C)c1nccn1Cc1cc(C)on1 (stereo not given) | 8.41
CN(Cc1ccsc1)C(=O)c1nc(N2CCCCC2)ncc1Cl | -27.4
Cn1cnnc1C1CCN(c2nc3ccccc3o2)CC1 | 14.1
CCC(CNC(=O)COC)Oc1cccc(F)c1 (stereo not given) | -44.6
CN(Cc1ncnn1C)C(=O)CCn1ccc2ccccc21 | 1.16
Cc1cc(NC(=O)CNC(C)(C)c2nc(C)c(C)s2)no1 | 13.3
CS(=O)(=O)Nc1cccc(CNC(=O)CCNC(=O)c2cccs2)c1 | 0.466
COc1cccc(NC(=O)CCCc2nc(C(C)C)no2)c1 | 6.39
Cc1cc(C(=O)N(CC2CCCO2)c2ccncc2)c(C)o1 (stereo not given) | -8.97
COc1ncccc1CNCc1c(C(C)C)nn(C)c1OC | -1.68
O=C(NCc1nnc2n1CCCCC2)N(Cc1ccncc1)C1CC1 | 9.66
CC(C#N)CSc1ccccc1NCC(=O)Nc1ccccc1 (stereo not given) | 6.24
CC1CCN(CCNC(=O)C2CCN(C(=O)NC(C)C)CC2)CC1 | 8.21
Cc1ccc(C(=O)NCC(O)c2ccc(F)c(F)c2)c(=O)[nH]1 (stereo not given) | -3.09
Cc1n[nH]c(C2CN(C(=O)c3coc(Br)c3)CCO2)n1 (stereo not given) | -11.3
CCn1cnnc1C1CCN(C(=O)c2ccc3ccccc3n2)CC1 | 6.13
O=C(NCC1CC1)C1CSCN1S(=O)(=O)c1ccccc1F (stereo not given) | 5.02

Compound | cytotoxicity at 10 µM [%]
CC1(C)CN(CC(F)(F)F)CCN1CC(=O)NC1CCCC1 | 10.4
O=C(CNc1ccc(F)cc1OCC(F)(F)F)NCC(F)(F)F | 3.87
CCc1nc(CC(=O)N2CCC(C(=O)N(CC)CC)CC2)cs1 | -1.42
Cc1cc(C(=O)CN2CCN(c3ncccn3)CC2)c(C)n1C(C)C | 9.71
CC(=O)NC(C)C(=O)Nc1ccc(OCc2cccc(F)c2)cc1C (stereo not given) | 0.305
O=C(COCC(F)(F)F)NC1CCCc2cc(OC(F)F)ccc21 (stereo not given) | -5.36
COc1cc(Cl)c(C)cc1NC(=O)CNc1ccn(CC(N)=O)n1 | 9.8
O=C(Cc1ccccc1O)NC1CCCN(c2ccccc2F)C1=O (stereo not given) | -13.7
CC(C)C(NC(=O)c1ccccc1F)C(=O)Nc1cnn(C)c1 (stereo not given) | -7.58
O=C(NCCn1cnnc1C1CC1)c1c(O)cc(F)cc1F | -1.88
Cc1nc2ccccn2c1CN(Cc1cccnc1)CC1CCCO1 (stereo not given) | -7.1
Cc1ccc(CN2CCO[C@@H]3[C@@H](OCc4cccnc4)CC[C@@H]32)o1 | 8.37
O=c1ccc2c(n1CC1CC1)CCN(c1ncccn1)CC2 | 7.17
CN1CCC2(CC1)CN(C(=O)c1cccnc1)c1ccc(Cl)cc12 | -109
CCS(=O)(=O)N1C[C@H]2CC[C@@]3(N=C(C)N(CC(C)C)C3=O)[C@H]2C1 | -85
COC[C@@H]1CC[C@H]2[C@H](CCN2S(=O)(=O)c2ccc(F)cc2)O1 | -2.76
CCn1cc(CN2CCCn3nc(CNS(C)(=O)=O)cc3C2)c(C)n1 | 4.06
Cc1cc(C)n(CCN(C)Cc2c[nH]nc2-c2ccc3c(c2)OCO3)n1 | 0.562
Cc1nc2c(c(N3CCC(O)(Cn4ccnc4)CC3)n1)CCNCC2 | 1.37
O=C(O)CC[C@@H]1CN(c2ncnc3[nH]ccc23)CC[C@@H]1N1CCOCC1 | -15.8
O=C(c1ncoc1C1CC1)N1CCN(CCOc2ccccc2)CC1 | -6.93
COc1ccc(-c2noc(Cn3cnc(C)c3)n2)c(OC)c1OC | -13.2

Compound | cytotoxicity at 10 µM [%]
COc1ccc(C(=O)NC2CC2)c(OC2CCN(CC3CC3)CC2)c1 | -1.47
NC(=O)c1cc2c(nc1-c1ccc3c(c1)OCCO3)CCC2 | -1.88
CC(N)C(=O)N1CCC(Oc2cccc(C(F)(F)F)c2)CC1 (stereo not given) | -8.54
CC(C)(C(=O)NCC1CCN(Cc2ncc[nH]2)C1)c1ccccc1 (stereo not given) | 2.15
CNC(=O)CCCNc1cc(C)nc2cc(C)nn12 | -5.97
Cc1ccc(OCC2CCCN(c3cc(C(N)=O)ccn3)C2)cc1 (stereo not given) | 11.1
O=C1NCCCc2[nH]c(Cc3cccc(F)c3)nc21 | -3.47
CCCc1nnc(N2CCN(C3CCCC3)CC2)o1 | -13.8
CCc1ocnc1C(=O)N1CCN(c2ccc3ccccc3c2)CC1 | 2.99
CCc1cn[nH]c1C1CCN(c2cc(C)c3cc(OC)ccc3n2)CC1 | 1.93
O=C(NCc1cn2cccnc2n1)C1CC(=O)N(Cc2cccnc2)C1 (stereo not given) | -3.23
CSCCC(=O)N(C/C=C/c1ccccc1)CCO | -4.47
CCN(CC)Cc1cc(C(=O)N2CCCC(O)(CO)C2)c(C)o1 (stereo not given) | 7.87
O=C(c1cc[nH]n1)N1CCc2ccc(S(=O)(=O)N3CCOCC3)cc2C1 | 5.18
CC(C)(O)CCc1ccc(C(=O)N2CCN(CC3CCCC3)CC2)cc1 | 12.4
CCc1cc(C(=O)N2CC[C@@H](c3ccc4c(c3)OCO4)[C@H](O)C2)ccn1 | 1.48
Cc1n[nH]c(C)c1NC(=O)CN1CCCC1c1noc(C2CC2)n1 (stereo not given) | 2.94
Cc1cc(CN2CCN(c3ccc4nncn4n3)CC2)no1 | -4.6
Cc1ccc(CN(C)C(=O)c2ccc(NC3CC3)nc2)o1 | -5.57
Cc1nc(C(C)C)sc1C(=O)NCCNc1ncccn1 | -2.02
CC(C)n1nc2c(cc1=O)CN(Cc1nc3ccccc3o1)CC2 | -2.19
COCCN1CCC(CNC(=O)C2(c3cc(C)cc(C)c3)CC2)CC1 | -7.94

Compound | cytotoxicity at 10 µM [%]
Cn1cc(-c2nc(CN3CCOC(Cn4cncn4)C3)cs2)cn1 (stereo not given) | -1.41
c1coc(-c2noc(CN3CCc4cncnc4C3)n2)c1 | -9.39
Cc1nc(C2CCCN2CCS(C)(=O)=O)no1 (stereo not given) | -5.07
c1nc(N2CCOCC2)ncc1-c1cncn1CCCN1CCCCC1 | -7.08
Fc1ccccc1CNc1ccnc(C2CCNCC2)c1 | 8.88
Cc1nc(N)c2ccc(C3CCCN3)nc2n1 (stereo not given) | 3.67
CC(=O)N1CCOCC2(CN(Cc3ccc(C)o3)CCO2)C1 (stereo not given) | 6.41
Cc1cc(CN2C[C@H](N3CCOCC3)[C@@H]3OCCC[C@@H]32)oc1C | -139
O=C([C@H]1CN(Cc2cccnc2)C[C@H]2OCC[C@@H]12)N1CCCO1 | 8.98
CN1CCC2(C=C(C(=O)N3CCCC3)c3ccccc32)CC1 | 1.97
O=C(Cc1cccnc1)N1CCC2(CCN(CC3CCCCC3)C2)CC1 | -1.28
CN(C)CCN1CCOCC2(C1)CN(Cc1ccco1)CCO2 (stereo not given) | -111
CN1CCC2(CCN(CC3CCOCC3)CC2)C1=O | 6.77
c1cncc(-c2ccc3c(c2)CCC32CCN(Cc3ccco3)CC2)c1 | 17.1
COc1cc(N2CCC[C@]3(C(=O)O)CN(C(C)C)C[C@@H]3C2)ncn1 | 4.14
C[C@@H]1CN(C2CCOC2)C[C@]12CCN(c1cccnc1)C2=O (stereo not given in full) | 7.49
COCC(=O)N1C[C@@H](OCc2cccnc2)[C@H]2OCCC[C@@H]21 | 2.53
C[C@@H]1C(=O)NC[C@H]2CN(CCc3ccccc3)C[C@H]21 | 5.45
O=S(=O)(C1CC1)N1CCC2(CC1)CC(Oc1cccnc1)CO2 (stereo not given) | -2.27
CN(C)C(=O)N1C[C@H]2CC[C@@H](C1)N(C(=O)c1cccc(N(C)C)c1)C2 | 0.502
N#CC1(C(=O)N2C[C@@H]3CC[C@H]2CN(Cc2ccncc2)C3)CCOCC1 | -11.9
COCCN1C[C@@H]2CC[C@H]1CN(C(=O)CCn1cc(Cl)cn1)C2 | 7.62

Reference: ChEMBL document CHEMBL4513216, “Probing the Open Global Health Chemical Diversity Library for Multistage-Active Starting Points for Next-Generation Antimalarials” (ACS Infect Dis, 2020)
